ChEMBL document CHEMBL5058577, “EUbOPEN Chemogenomics Library 2 (Multiplex)” (2022)

Test system: Fibroblast
Experiment: Multiplex assay against human fibroblast
Type: toxicity, cell-based
How it was run: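 Phenotypes for tubulin, mitochondrial mass and membrane permeability are expressed as per cents of healthy-nucleus cells. Cells were stained live at seeding with Hoechst33342, BioTracker Green Microtubule Cytoskeleton Dye, MitoTracker Red and Annexin V Alexa Fluor 680, then imaged after compound addition on a CQ1 microscope at 37°C and 5% CO2. Machine-learning gating in CellPathfinder separated Hoechst high-intensity objects from normal cells, divided normal cells by nuclear state (healthy, pyknosed, fragmented) and divided pyknosed cells into mitotic or apoptotic.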

[1] = 12 h, 1 µM, compound concentration 1 uM, replicate 1
[2] = 12 h, 1 µM, compound concentration 1 uM, replicate 2
[3] = 12 h, 10 µM, compound concentration 10 uM, replicate 1
[4] = 12 h, 10 µM, compound concentration 10 uM, replicate 2
[5] = 24 h, 1 µM, compound concentration 1 uM, replicate 1
[6] = 24 h, 1 µM, compound concentration 1 uM, replicate 2
[7] = 24 h, 10 µM, compound concentration 10 uM, replicate 1
[8] = 24 h, 10 µM, compound concentration 10 uM, replicate 2
[9] = 48 h, 1 µM, compound concentration 1 uM, replicate 1
[10] = 48 h, 1 µM, compound concentration 1 uM, replicate 2
[11] = 48 h, 10 µM, compound concentration 10 uM, replicate 1
[12] = 48 h, 10 µM, compound concentration 10 uM, replicate 2

CC[C@@H](C)Nc1nc(C)nc2c(-c3ccc(OC)nc3C)c(C)nn12 [PEXACERFONT]
Population Apoptotic (%) [1]: 40%
Population Fragmented Nuclei (%) [1]: 12%
Population Healthy Nuclei (%) [1]: 66%
Population Hoechst High Intensity Objects (%) [1]: 1%
Population Membrane Permeable-Phenotype (%) [1]: 2%
Population Mitochondria Different-Phenotype (%) [1]: 4%
Population Mitotic Cells (%) [1]: 60%
Population Normal (%) [1]: 98%
Population Pyknosed Nuclei (%) [1]: 20%
Population Tubulin-Different-Phenotype (%) [1]: 35%
Total Cell Count [1]: 147
Population Apoptotic (%) [2]: 25%
Population Fragmented Nuclei (%) [2]: 32%
Population Healthy Nuclei (%) [2]: 44%
Population Hoechst High Intensity Objects (%) [2]: 2%
Population Membrane Permeable-Phenotype (%) [2]: 15%
Population Mitotic Cells (%) [2]: 75%
Population Normal (%) [2]: 97%
Population Pyknosed Nuclei (%) [2]: 24%
Population Tubulin-Different-Phenotype (%) [2]: 65%
Total Cell Count [2]: 103
Population Apoptotic (%) [3]: 43%
Population Fragmented Nuclei (%) [3]: 15%
Population Healthy Nuclei (%) [3]: 55%
Population Hoechst High Intensity Objects (%) [3]: 2%
Population Membrane Permeable-Phenotype (%) [3]: 0%
Population Mitochondria Different-Phenotype (%) [3]: 19%
Population Mitotic Cells (%) [3]: 56%
Population Normal (%) [3]: 97%
Population Pyknosed Nuclei (%) [3]: 29%
Population Tubulin-Different-Phenotype (%) [3]: 62%
Total Cell Count [3]: 143
Population Apoptotic (%) [4]: 38%
Population Fragmented Nuclei (%) [4]: 21%
Population Healthy Nuclei (%) [4]: 40%
Population Hoechst High Intensity Objects (%) [4]: 8%
Population Membrane Permeable-Phenotype (%) [4]: 7%
Population Mitochondria Different-Phenotype (%) [4]: 9%
Population Mitotic Cells (%) [4]: 61%
Population Normal (%) [4]: 91%
Population Pyknosed Nuclei (%) [4]: 38%
Population Tubulin-Different-Phenotype (%) [4]: 68%
Total Cell Count [4]: 147
Population Apoptotic (%) [5]: 52%
Population Fragmented Nuclei (%) [5]: 16%
Population Healthy Nuclei (%) [5]: 70%
Population Hoechst High Intensity Objects (%) [5]: 1%
Population Membrane Permeable-Phenotype (%) [5]: 0%
Population Mitochondria Different-Phenotype (%) [5]: 3%
Population Mitotic Cells (%) [5]: 47%
Population Normal (%) [5]: 98%
Population Pyknosed Nuclei (%) [5]: 13%
Population Tubulin-Different-Phenotype (%) [5]: 38%
Total Cell Count [5]: 157
Population Apoptotic (%) [6]: 47%
Population Fragmented Nuclei (%) [6]: 35%
Population Healthy Nuclei (%) [6]: 42%
Population Hoechst High Intensity Objects (%) [6]: 3%
Population Membrane Permeable-Phenotype (%) [6]: 20%
Population Mitochondria Different-Phenotype (%) [6]: 2%
Population Mitotic Cells (%) [6]: 52%
Population Normal (%) [6]: 96%
Population Pyknosed Nuclei (%) [6]: 22%
Population Tubulin-Different-Phenotype (%) [6]: 61%
Total Cell Count [6]: 108
Population Apoptotic (%) [7]: 37%
Population Fragmented Nuclei (%) [7]: 16%
Population Healthy Nuclei (%) [7]: 56%
Population Hoechst High Intensity Objects (%) [7]: 1%
Population Membrane Permeable-Phenotype (%) [7]: 2%
Population Mitochondria Different-Phenotype (%) [7]: 10%
Population Mitotic Cells (%) [7]: 62%
Population Normal (%) [7]: 98%
Population Pyknosed Nuclei (%) [7]: 27%
Population Tubulin-Different-Phenotype (%) [7]: 68%
Total Cell Count [7]: 139
Population Apoptotic (%) [8]: 38%
Population Fragmented Nuclei (%) [8]: 18%
Population Healthy Nuclei (%) [8]: 47%
Population Hoechst High Intensity Objects (%) [8]: 7%
Population Membrane Permeable-Phenotype (%) [8]: 20%
Population Mitochondria Different-Phenotype (%) [8]: 6%
Population Mitotic Cells (%) [8]: 61%
Population Normal (%) [8]: 92%
Population Pyknosed Nuclei (%) [8]: 33%
Population Tubulin-Different-Phenotype (%) [8]: 76%
Total Cell Count [8]: 143
Population Apoptotic (%) [9]: 54%
Population Fragmented Nuclei (%) [9]: 15%
Population Healthy Nuclei (%) [9]: 69%
Population Hoechst High Intensity Objects (%) [9]: 8%
Population Membrane Permeable-Phenotype (%) [9]: 1%
Population Mitochondria Different-Phenotype (%) [9]: 0%
Population Mitotic Cells (%) [9]: 45%
Population Normal (%) [9]: 91%
Population Pyknosed Nuclei (%) [9]: 15%
Population Tubulin-Different-Phenotype (%) [9]: 30%
Total Cell Count [9]: 160
Population Apoptotic (%) [10]: 25%
Population Fragmented Nuclei (%) [10]: 40%
Population Healthy Nuclei (%) [10]: 45%
Population Hoechst High Intensity Objects (%) [10]: 1%
Population Membrane Permeable-Phenotype (%) [10]: 26%
Population Mitochondria Different-Phenotype (%) [10]: 4%
Population Mitotic Cells (%) [10]: 75%
Population Normal (%) [10]: 98%
Population Pyknosed Nuclei (%) [10]: 14%
Population Tubulin-Different-Phenotype (%) [10]: 52%
Total Cell Count [10]: 113
Population Apoptotic (%) [11]: 87%
Population Fragmented Nuclei (%) [11]: 23%
Population Healthy Nuclei (%) [11]: 53%
Population Hoechst High Intensity Objects (%) [11]: 3%
Population Membrane Permeable-Phenotype (%) [11]: 0%
Population Mitochondria Different-Phenotype (%) [11]: 14%
Population Mitotic Cells (%) [11]: 12%
Population Normal (%) [11]: 96%
Population Pyknosed Nuclei (%) [11]: 22%
Population Tubulin-Different-Phenotype (%) [11]: 62%
Total Cell Count [11]: 144
Population Apoptotic (%) [12]: 52%
Population Fragmented Nuclei (%) [12]: 32%
Population Healthy Nuclei (%) [12]: 50%
Population Hoechst High Intensity Objects (%) [12]: 4%
Population Membrane Permeable-Phenotype (%) [12]: 12%
Population Mitochondria Different-Phenotype (%) [12]: 9%
Population Mitotic Cells (%) [12]: 47%
Population Normal (%) [12]: 95%
Population Pyknosed Nuclei (%) [12]: 16%
Population Tubulin-Different-Phenotype (%) [12]: 76%
Total Cell Count [12]: 134
